Active and inactive are the calls of the source. The rule behind the calls is not given here.
How the values were obtained:
[1] = test system: Mycobacterium tuberculosis; experiment: Antimycobacterial activity against Mycobacterium tuberculosis Erdman harboring frameshift mutation in KatG at amino acid 6 assessed as reduction in colony forming units at […] incubated for 13 days (reference value: 9.07 x 10^9 CFU/mL); type: functional; settings: dose 2.5 µg/ml; time 13 day
[2] = test system: Mycobacterium tuberculosis; experiment: Antimycobacterial activity against Mycobacterium tuberculosis Erdman harboring frameshift mutation in KatG at amino acid 6 assessed as reduction in colony forming units at 1 uM incubated for 13 days; type: functional, organism-based; settings: time 13.0 day
Method in brief: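 katG frameshift mutant grown to log phase in Sauton's medium, diluted to 5 × 10^7 CFU/mL, given 1 μM compound (imidazole salt in DMSO); IMD/DMSO vehicle controls. Incubated rolling at 37 °C. After 13 days, serial dilutions plated on 7H11 agar with ADC for CFU. Two experiments, each in duplicate; one-way ANOVA with Tukey's correction.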

[3] = test system: Mycobacterium tuberculosis; experiment: Reversal of isoniazid resistance in Mycobacterium tuberculosis Erdman harboring frameshift mutation in KatG at amino acid 6 assessed as reduction in surviving bacteria by measuring reduction in colony forming units at 1 uM incubated for 13 days; type: functional, organism-based; settings: time 13.0 day

Structure (SMILES) | Activity [1] | Activity [2] | Activity [3]
NNC(=O)c1ccncc1 [ISONIAZID] | 8.09 10^8CFU/ml | – | –
O=C(O)C1CSc2c(C3CC3)c(Cc3cccc4ccccc34)cc(=O)n21.c1c[nH]cn1 (racemic) | – | inactive | inactive
O=C(O)C1CSc2c(C3CC3)c(-c3cc(-c4ccc5ccccc5c4)no3)cc(=O)n21.c1c[nH]cn1 (racemic) | – | inactive | Active

From ChEMBL document CHEMBL5360619
